Experimental data collected from several papers.
Each line is one published result; the experiments were not run side by side.
Organism: Trypanosoma cruzi
Read-out: parasite growth

| Structure (SMILES) | test | system | setting | IC50 |
| --- | --- | --- | --- | --- |
| O=C(N[C@@H](Cc1ccccc1)C(=O)c1cc(-c2ccccc2)on1)[C@H](Cc1ccccc1)NC(=O)N1CCOCC1 (single isomer, unassigned) | – | TULAHUEN | intracellular, amastigote | > 64 µM |
| Cn1ccnc1-c1nc(N2CCCCC2)c2ccccc2n1 | imaging | U2OS | intracellular, amastigote | 3.89 µM |
| C[C@@H]1[C@H](O)[C@@H](C)/C=C/C=C/C=C/C=C/C=C/C=C/C=C/[C@H](O[C@@H]2O[C@H](C)[C@@H](O)[C@H](N)[C@@H]2O)C[C@@H]2O[C@](O)(C[C@@H](O)C[C@@H](O)[C@H](O)CC[C@@H](O)C[C@@H](O)CC(=O)O[C@H]1C)C[C@H](O)[C@H]2C(=O)O | – | NIH3T3, TULAHUEN | 96 h, intracellular, amastigote | 0.48 µM |
| O=C(N[C@@H](Cc1ccccc1)C(=O)c1ncc(-c2ccccc2)s1)[C@H](Cc1ccccc1)NC(=O)N1CCOCC1 | – | TULAHUEN | intracellular, amastigote | 19.8 µM |
| COc1ccc(Nc2nc(-c3ccc(C)cc3)nc3ccccc23)cc1 | imaging | U2OS | intracellular, amastigote | 3.09 µM |
| O=C(Nc1ccc2c(c1)B(O)OC2)Nc1ccc(F)c(C(F)(F)F)c1 | – | TULAHUEN | intracellular, amastigote | 6.6 µM |
| CCCCCCCCCCCCCC#CC(=O)O | – | rat Myoblast, TULAHUEN | intracellular, amastigote | 20.2 µg/mL |
| FC(F)(F)c1ccccc1-c1nc(N2CCC(c3ccccn3)C2)c2ccccc2n1 (stereo not shown) | imaging | U2OS | intracellular, amastigote | 7.43 µM |
| C=C1CC[C@H]2C(C)=CC[C@H]3C(=C)C(=O)O[C@@H]3[C@@H]12 | – | – | 72 h, epimastigote | 1.9 µM |
| O=C(Cn1ccnc1[N+](=O)[O-])NCc1ccccc1 | – | TULAHUEN | intracellular, amastigote | 1.2 µM |
| CC1CS(=O)(=O)CCN1/N=C/c1ccc([N+](=O)[O-])o1 (stereo not shown) | – | – | epimastigote | 2.4 µM |
| c1ccc2c(N3CCCCC3)nc(-c3cnccn3)nc2c1 | imaging | U2OS | intracellular, amastigote | 18.6 µM |
| O=C(N[C@@H](Cc1ccccc1)C(=O)c1ncc(-c2ccccc2)o1)[C@H](Cc1ccccc1)NC(=O)N1CCOCC1 | – | TULAHUEN | intracellular, amastigote | 29.1 µM |
| Oc1cccc(-c2nc(N3CCC(c4ccccn4)C3)c3ccccc3n2)c1 (stereo not shown) | imaging | U2OS | intracellular, amastigote | 4.22 µM |
| C[Si](C)(C)c1cc(C(=O)[C@H](Cc2ccccc2)NC(=O)[C@H](Cc2ccccc2)NC(=O)N2CCOCC2)no1 (mixture of isomers) | – | TULAHUEN | intracellular, amastigote | > 64 µM |
| CCCCCCCCCCCCCC#CC(=O)O | – | rat Myoblast | intracellular, amastigote | 80 µM |
